The values that follow come from ChEMBL document CHEMBL1148717, “Design, synthesis, and biological evaluation of Plasmodium falciparum lactate dehydrogenase inhibitors” (J Med Chem, 2007).

Test [1] addresses T1, Malate dehydrogenase, mitochondrial (Sus scrofa, UniProt P00346).
T1 sequence (P00346 whole entry): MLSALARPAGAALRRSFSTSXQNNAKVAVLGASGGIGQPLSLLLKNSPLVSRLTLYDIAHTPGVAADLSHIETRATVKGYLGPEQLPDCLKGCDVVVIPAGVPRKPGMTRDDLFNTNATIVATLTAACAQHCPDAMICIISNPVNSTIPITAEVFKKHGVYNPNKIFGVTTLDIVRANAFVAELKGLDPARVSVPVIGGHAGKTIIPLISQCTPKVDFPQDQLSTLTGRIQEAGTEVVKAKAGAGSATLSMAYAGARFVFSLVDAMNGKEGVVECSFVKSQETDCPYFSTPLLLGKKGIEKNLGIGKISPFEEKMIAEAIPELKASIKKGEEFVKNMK
As to the kind of experiment: Inhibition of pig heart mitochondrial MDH. The gist of the method: (§1)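 Recombinant P. falciparum LDH and MDH, bovine heart LDH, and porcine heart mitochondrial and cytosolic MDH were each assayed in 50 mM potassium phosphate (pH 7.0) with 200 µM pyruvate. Reactions were started with 250 µM NADH, and the fall in A340 was followed for 5 min at 25 °C. Compounds were first screened at 50 and 100 µg/mL. Those giving over 50% inhibition at 50 µg/mL were retested for IC50.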

A further test deals with T2, Malate dehydrogenase (Plasmodium falciparum, UniProt Q6VVP7).
T2 sequence (Q6VVP7 whole entry): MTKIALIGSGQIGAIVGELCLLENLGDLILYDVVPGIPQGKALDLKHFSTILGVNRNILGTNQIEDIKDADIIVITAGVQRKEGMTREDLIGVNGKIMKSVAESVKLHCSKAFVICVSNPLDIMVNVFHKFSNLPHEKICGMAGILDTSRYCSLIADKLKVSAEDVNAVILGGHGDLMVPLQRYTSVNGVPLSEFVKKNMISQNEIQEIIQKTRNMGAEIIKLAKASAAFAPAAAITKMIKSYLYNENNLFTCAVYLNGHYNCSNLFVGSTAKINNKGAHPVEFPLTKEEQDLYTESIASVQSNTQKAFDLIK
As to the kind of experiment: Inhibition of Plasmodium falciparum MDH. The procedure, abridged:
as §1

The nature of test [2]: Inhibition of bovine heart LDH. Details: species or system Bos taurus; call rule not given here.
In another test the target is Lactate dehydrogenase (Plasmodium falciparum, UniProt Q0PJ46). The test is described as follows: Inhibition of Plasmodium falciparum LDH. The gist of the method: as §1
Sequence of Lactate dehydrogenase (Q0PJ46 whole entry): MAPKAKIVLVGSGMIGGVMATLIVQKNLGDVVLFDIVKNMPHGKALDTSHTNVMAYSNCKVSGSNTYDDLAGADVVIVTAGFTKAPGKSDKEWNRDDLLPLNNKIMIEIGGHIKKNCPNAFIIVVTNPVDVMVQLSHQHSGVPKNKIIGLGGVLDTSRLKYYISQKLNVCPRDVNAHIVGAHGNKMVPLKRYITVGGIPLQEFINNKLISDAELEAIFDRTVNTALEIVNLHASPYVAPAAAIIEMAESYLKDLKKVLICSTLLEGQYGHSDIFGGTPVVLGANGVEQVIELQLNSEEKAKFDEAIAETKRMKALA
Test [3] addresses T3, Malate dehydrogenase, cytoplasmic (Sus scrofa, UniProt P11708).
T3 sequence (P11708 whole entry): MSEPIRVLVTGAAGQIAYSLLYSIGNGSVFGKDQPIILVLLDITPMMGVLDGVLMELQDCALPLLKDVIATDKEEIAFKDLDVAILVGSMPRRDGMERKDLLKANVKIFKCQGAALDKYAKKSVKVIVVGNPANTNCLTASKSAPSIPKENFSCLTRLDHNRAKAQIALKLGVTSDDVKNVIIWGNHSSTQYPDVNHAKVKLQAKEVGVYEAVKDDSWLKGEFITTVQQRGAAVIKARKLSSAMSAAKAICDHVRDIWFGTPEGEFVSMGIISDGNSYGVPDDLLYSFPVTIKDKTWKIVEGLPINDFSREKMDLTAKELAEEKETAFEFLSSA
The test is described as follows: Inhibition of pig cytosolic MDH. The gist of the method: as §1

Test [4] in a line: Selectivity for Plasmodium falciparum LDH over bovine heart LDH.

Regarding `COc1ccc(CNC(=O)c2cc(=O)c3c(O)cc(OCCc4ccc(NC(=O)C(=O)O)c(OC)c4)cc3o2)cc1`, the IC50 in test [1] turned out to be 0.39 µM; at Malate dehydrogenase (read-out: IC50), 2.66 µM; in test [2] (read-out: IC50) it was 11.4 µM; at Lactate dehydrogenase (read-out: IC50) it was 1.75 µM; in test [3] (read-out: IC50), 6.31 µM.
Turning to `COc1ccc(CNC(=O)c2cc(=O)c3c(O)cc(OCCc4ccc(NC(=O)C(=O)O)cc4)cc3o2)cc1`, the IC50 in test [1] is 2.72 µM; on Malate dehydrogenase (read-out: IC50), 6.76 µM; in test [2] (read-out: IC50) it was over 187 µM; on Lactate dehydrogenase (read-out: IC50), 3.13 µM; in test [3] (read-out: IC50), 4.88 µM. Moreover, the Ratio IC50 in test [4] worked out at 59.
For `COc1cc(COc2cc(O)c3c(=O)cc(C(=O)O)oc3c2)ccc1NC(=O)C(=O)O`, the IC50 is 64 µM in test [1], 48.3 µM on Malate dehydrogenase (read-out: IC50), 87.3 µM on Lactate dehydrogenase (read-out: IC50) and over 232 µM in test [3] (read-out: IC50).
For `NC(=O)C(=O)O` [OXAMATE], the half-inhibitory concentration (IC50) in test [1] is over 2000 µM; on Malate dehydrogenase (read-out: IC50), over 2000 µM; on Lactate dehydrogenase (read-out: IC50), 92.5 µM; in test [3] (read-out: IC50), over 2000 µM.
For the compound `N#Cc1cc(CCOc2cc(O)c3c(=O)cc(C(=O)O)oc3c2)ccc1NC(=O)C(=O)O`, the IC50 in test [1] was 17.1 µM; against Malate dehydrogenase it was “Not Active”; in test [2] it was “Not Active”; on Lactate dehydrogenase it was “Not Active”; in test [3] (read-out: IC50) it was 13.6 µM.
As for `COc1ccc(CNC(=O)c2cc(=O)c3c(O)cc(OCCc4ccc(NC(=O)C(=O)O)c(C#N)c4)cc3o2)cc1`, the half-maximal inhibitory concentration (IC50) in test [1] was 5.91 µM; on Malate dehydrogenase (read-out: IC50), 86.9 µM; in test [2] (read-out: IC50), over 179 µM; on Lactate dehydrogenase (read-out: IC50) it was 8.25 µM; in test [3] (read-out: IC50), 10.9 µM. Moreover, in test [4], the Ratio IC50 stood at 22.
As for `O=C(O)C(=O)Nc1ccc(CCOc2cc(O)c3c(=O)cc(C(=O)O)oc3c2)cc1`, the IC50 was 96.7 µM in test [1], over 241 µM at Malate dehydrogenase (read-out: IC50), over 241 µM on Lactate dehydrogenase (read-out: IC50) and “Not Active” in test [3].
Regarding `COc1cc(CCOc2cc(O)c3c(=O)cc(C(=O)O)oc3c2)ccc1NC(=O)C(=O)O`, the IC50 was over 225 µM in test [1], over 225 µM at Malate dehydrogenase (read-out: IC50), 191 µM on Lactate dehydrogenase (read-out: IC50) and “Not Active” in test [3].
Turning to `Cc1cc2c(C(C)C)c(O)c(O)c(C=O)c2c(O)c1-c1c(C)cc2c(C(C)C)c(O)c(O)c(C=O)c2c1O` [GOSSYPOL], the IC50 stood at 2.8 µM in test [1]; 2.03 µM at Malate dehydrogenase (read-out: IC50); 9.54 µM in test [2] (read-out: IC50); 2.64 µM at Lactate dehydrogenase (read-out: IC50); 5.8 µM in test [3] (read-out: IC50).
